In ChEMBL document CHEMBL4834426, “Antimalarial Benzimidazole Derivatives Incorporating Phenolic Mannich Base Side Chains Inhibit Microtubule and Hemozoin Formation: Structure-Activity Relationship and In Vivo Oral Efficacy Studies” (J Med Chem, 2021):

What was measured:
Plasmodium falciparum [1] = assay: Antimalarial activity against asexual blood stage drug-sensitive Plasmodium falciparum NF54 infected in erythrocytes assessed as reduction in parasitemia incubated up to 72 hrs by [3H]hypoxanthine incorporation assay; format: functional, organism-based
Outline: (§1)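 [³H]-Hypoxanthine incorporation assay (modified) on asexual blood-stage P. falciparum in vitro. IC₅₀ values are means of ≥2 independent experiments.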

Plasmodium falciparum [2] = assay: Antimalarial activity against asexual blood stage multi drug-resistant Plasmodium falciparum K1 infected in erythrocytes assessed as reduction in parasitemia incubated up to 72 hrs by [3H]hypoxanthine incorporation assay; format: functional, organism-based; outline: as §1
[3] = Resistance index, ratio of IC50 for antimalarial activity against asexual blood stage multi drug-resistant Plasmodium falciparum K1 to IC50 for antimalarial activity against asexual blood stage drug-sensitive Plasmodium falciparum NF54; format: functional
Outline: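 Resistance index is IC₅₀(K1)/IC₅₀(NF54). Both IC₅₀s came from the [³H]-hypoxanthine incorporation assay, as means of ≥2 independent experiments.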

Plasmodium falciparum [4] = assay: Antiplasmodial activity against […] Plasmodium falciparum NF54 early gametocytes transfected with GFP-Luc […] at 5 uM incubated for 48 hrs by microscopy based luciferase reporter gene assay relative to control; format: functional
Outline: (§2)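 NF54-Pfs16-GFP-Luc gametocytes, assays set up day 5 (early, stage II/III) or day 10 (late, stage IV/V). Culture at 2−3% gametocytemia, 1.5% hematocrit, 48 h drug exposure at 37 °C under 90% N₂/5% O₂/5% CO₂. Lysates mixed with luciferin; bioluminescence read with 10 s integration. Dual-point: one biological repeat in technical triplicate. Methylene blue (5 μM) reference.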

Plasmodium falciparum [5] = assay: Antiplasmodial activity against […] Plasmodium falciparum NF54 early gametocytes transfected with GFP-Luc […] at 1 uM incubated for 48 hrs by microscopy based luciferase reporter gene assay relative to control; format: functional; outline: as §2
Plasmodium falciparum [6] = assay: Antiplasmodial activity against […] Plasmodium falciparum NF54 late gametocytes transfected with GFP-Luc […] at 5 uM incubated for 48 hrs by microscopy based luciferase reporter gene assay relative to control; format: functional; outline: as §2
CHO = assay: Cytotoxicity against CHO cells assessed as inhibition of cell viability by MTT assay; format: cell-based; settings: Cricetulus griseus
[7] = Selectivity index, ratio of IC50 for Cytotoxicity against CHO cells assessed as inhibition of cell viability by MTT assay to IC50 for antimalarial activity against asexual blood stage Plasmodium falciparum NF54 assessed as reduction in parasitemia incubated up to 72 hrs by [3H]hypoxanthine incorporation assay; format: toxicity, cell-based; settings: hamster, read-out: Selectivity Index
Outline: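 Selectivity index is IC₅₀(CHO)/IC₅₀(NF54). […] IC₅₀ came from nonlinear dose-response fitting. Parasite IC₅₀ came from the [³H]-hypoxanthine assay.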

Plasmodium falciparum [8] = assay: Antiplasmodial activity against […] Plasmodium falciparum NF54 late gametocytes transfected with GFP-Luc […] at 1 uM incubated for 48 hrs by microscopy based luciferase reporter gene assay relative to control; format: functional; outline: as §2

| Compound | IC50 (Plasmodium falciparum [1]) [nM] | IC50 (Plasmodium falciparum [2]) [nM] | Ratio IC50 [3] | inhibition at 5 µM (Plasmodium falciparum [4]) [%] | inhibition at 1 µM (Plasmodium falciparum [5]) [%] | inhibition at 5 µM (Plasmodium falciparum [6]) [%] | IC50 (CHO) [nM] | selectivity ratio at 72 h [7] | inhibition at 1 µM (Plasmodium falciparum [8]) [%] |
| --- | --- | --- | --- | --- | --- | --- | --- | --- | --- |
| CCN(CC)Cc1cc(C)cc(Nc2nc3ccccc3[nH]2)c1O | 230 | 420 | 1.83 | 44 | 1 | 37 | > 50000 | > 217 | – |
| CN(C)c1ccc2nc3ccc(N(C)C)cc3[s+]c2c1 [METHYLENE BLUE ANHYDROUS] | – | – | – | – | 93 | – | – | – | 90 |
| CCN(CC)Cc1cc(Nc2nc3ccccc3n2Cc2ccc(C(F)(F)F)cc2)ccc1O | 390 | 1690 | 4.33 | 48 | 34 | 45 | 17500 | 44.9 | 31 |
| CC(C)(C)NCc1cc(C(C)(C)C)cc(Nc2nc3ccccc3[nH]2)c1O | 80 | 250 | 3.12 | 56 | 30 | 0 | 30500 | > 380 | 0 |
| CC(C)(C)NCc1cc(C(C)(C)C)cc(Nc2nc3cc(F)c(F)cc3[nH]2)c1O | 150 | 280 | 1.87 | 0 | 0 | 0 | 34200 | 228 | 0 |
| CCN(CC)Cc1ccc(C)c(Nc2nc3ccccc3n2Cc2ccc(C#N)cc2)c1O | 870 | 830 | 0.95 | 96 | 19 | 22 | > 50000 | > 57 | 0 |
| CCN(CC)Cc1ccc(C)c(Nc2nc3ccccc3n2Cc2ccc(C(F)(F)F)cc2)c1O | 2880 | 940 | 0.33 | 90 | 18 | 43 | 33900 | 11.8 | 29 |
| CCN(CC)Cc1ccc(Nc2nc3ccccc3n2Cc2ccc(C#N)cc2)cc1O | 370 | 760 | 2.05 | 44 | 38 | 21 | 39000 | 106 | – |
| CCN(CC)Cc1ccc(Nc2nc3ccccc3[nH]2)cc1O | 1880 | > 10000 | > 5.32 | – | – | – | > 50000 | > 26 | – |
| CCN(CC)Cc1ccc(Nc2nc3ccccc3n2Cc2ccc(F)cc2)cc1O | 640 | 1280 | 2 | 15 | 12 | 36 | 45800 | 71.5 | 31 |
| Cc1cc(CNC(C)(C)C)c(O)c(Nc2nc3c(Cl)cc(Cl)cc3[nH]2)c1 | 220 | 400 | 1.81 | 0 | 0 | 0 | 25800 | 117 | 0 |
| CC(C)(C)NCc1cc(Cl)cc(Nc2nc3ccccc3[nH]2)c1O | 270 | 630 | 2.33 | 0 | 0 | 0 | > 50000 | > 185 | 0 |
| CCN(CC)Cc1cc(Nc2nc3ccccc3[nH]2)ccc1O | 800 | 7270 | 9.09 | 9 | 30 | 28 | > 50000 | > 62 | 0 |
| CCN(CC)Cc1cccc(Nc2nc3ccccc3n2Cc2ccc(C#N)cc2)c1O | 1000 | 660 | 0.66 | 69 | 47 | 43 | > 50000 | > 50 | – |
| CCN(CC)Cc1ccc(C)c(Nc2nc3ccccc3[nH]2)c1O | 860 | 1620 | 1.88 | 32 | 3 | 31 | > 50000 | > 58 | 34 |
| CC(C)(C)NCc1cc(Cl)cc(Nc2nc3cc(F)c(F)cc3[nH]2)c1O | 260 | 530 | 2.4 | 16 | 0 | 0 | 39700 | 153 | 0 |
| CCN(CC)Cc1cc(Nc2nc3ccccc3n2Cc2ccc(F)cc2)ccc1O | 680 | 1950 | 2.87 | 59 | 33 | 39 | 12000 | 17.6 | 11 |
| Cc1cc(CN)c(O)c(Nc2nc3ccccc3n2Cc2ccc(C(F)(F)F)cc2)c1 | 5470 | – | – | 38 | 20 | 0 | 47600 | 10.4 | 0 |
| CCN(CC)Cc1cc(Nc2nc3ccccc3n2Cc2ccc(C#N)cc2)ccc1O | 470 | 1970 | 4.19 | 23 | 20 | 35 | > 50000 | > 106 | – |
| CCN(CC)Cc1cccc(Nc2nc3ccccc3[nH]2)c1O | 560 | 770 | 1.38 | 0 | 3 | 34 | > 50000 | > 89 | – |
